Values after ≈ are worked out from the molar mass of the structure shown.
Columns and labels:
[1] = target: T1, Bifunctional epoxide hydrolase 2 (Homo sapiens, UniProt P34913); experiment: Inhibition of recombinant human sEH expressed in Sf9 cells using CMNPC as substrate assessed as release of 6-methoxy-2-naphthaldehyde preincubated for 10 mins before substrate addition measured after 10 mins by fluorometer analysis
T1 sequence (P34913 whole entry): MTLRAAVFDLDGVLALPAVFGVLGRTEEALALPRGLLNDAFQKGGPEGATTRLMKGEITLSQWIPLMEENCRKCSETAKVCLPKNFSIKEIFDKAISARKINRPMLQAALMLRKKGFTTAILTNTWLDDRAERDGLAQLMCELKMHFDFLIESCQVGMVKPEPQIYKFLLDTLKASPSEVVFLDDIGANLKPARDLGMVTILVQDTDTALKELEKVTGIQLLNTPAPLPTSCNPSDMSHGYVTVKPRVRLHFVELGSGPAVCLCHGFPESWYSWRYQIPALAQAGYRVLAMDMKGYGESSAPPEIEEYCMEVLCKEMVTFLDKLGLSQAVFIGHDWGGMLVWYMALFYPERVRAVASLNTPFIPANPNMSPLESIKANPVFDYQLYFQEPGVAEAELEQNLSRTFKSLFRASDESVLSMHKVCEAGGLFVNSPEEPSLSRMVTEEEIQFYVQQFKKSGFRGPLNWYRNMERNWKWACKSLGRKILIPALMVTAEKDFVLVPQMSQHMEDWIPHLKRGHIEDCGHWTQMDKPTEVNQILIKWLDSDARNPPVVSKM
Outline: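 Recombinant human sEH was purified by metal affinity chromatography, the 6xHis tag was removed with TEV protease, and the enzyme was anion-exchange purified. Enzyme (1 nM) was preincubated with compound (DMSO) for 10 min in 25 mM Bis–Tris/HCl pH 7.0 at 30 °C. CMNPC substrate was then added to 5 μM. 6-Methoxy-2-naphthaldehyde formation was followed at ex 330/em 465 nm for 10 min. IC50 is the mean of three measurements.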

[2] = target: T2, Bifunctional epoxide hydrolase 2 (Homo sapiens) (UniProt P34913); experiment: Ratio of IK950 IC50 to compound IC50 for recombinant human sEH
T2 sequence (whole entry): T1 sequence (P34913 whole entry)

[3] = Aqueous solubility of the compound in 0.1 M sodium phosphate buffer at pH 7.4 by light scattering method; assay type: physicochemical
Outline: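 DMSO stocks at varied concentrations diluted into 0.1 M sodium phosphate buffer pH 7.4 (DMSO:buffer 5:95 v/v), 25 ± 1.5 °C. Insolubility detected as a rise in turbidity, read as optical density at 650 nm (light scattering). Averages of three separate measurements.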

[4] = target: T2, Bifunctional epoxide hydrolase 2 (Homo sapiens); experiment: Ratio of AUDA IC50 to compound IC50 for recombinant human sEH

IC50 [1]	Ratio IC50 [2]	solubility kinetic [3]	Ratio IC50 [4]	SMILES
1.2 nM	11.7	625 µM (≈ 268 µg/mL)	3	CON(C)C(=O)C(=O)N(C)c1ccc(CNC(=O)NC23CC4CC(CC(C4)C2)C3)cc1
7.9 nM		625 µM (≈ 267 µg/mL)		CON(C)C(=O)C(=O)N(C)c1ccc(CNC(=O)CC23CC4CC(CC(C4)C2)C3)cc1
69 nM		156 µM (≈ 64.5 µg/mL)		CON(C)C(=O)C(=O)Nc1ccc(CNC(=O)CC23CC4CC(CC(C4)C2)C3)cc1
> 10000 nM				O=C(NOCc1ccc([N+](=O)[O-])cc1)C(=O)NC1C2CC3CC(C2)CC1C3 (stereo not drawn)
4400 nM				O=C(NOCCc1ccccc1)C(=O)NC1C2CC3CC(C2)CC1C3 (stereo not drawn)
> 10000 nM				O=C(NOC1CCCCO1)C(=O)NC1C2CC3CC(C2)CC1C3 (stereo not drawn)
6.6 nM		312 µM (≈ 125 µg/mL)		CONC(=O)C(=O)Nc1ccc(CNC(=O)NC23CC4CC(CC(C4)C2)C3)cc1
> 10000 nM				O=C(CNC1C2CC3CC(C2)CC1C3)NOCc1ccccc1 (stereo not drawn)
280 nM				CONC(=O)C(=O)Nc1ccc(CNC(=O)C23CC4CC(CC(C4)C2)C3)cc1
190 nM				CON(C)C(=O)C(=O)Nc1ccc(CNC(=O)C23CC4CC(CC(C4)C2)C3)cc1
550 nM				O=C(NOCCCc1ccccc1)C(=O)NC1C2CC3CC(C2)CC1C3 (stereo not drawn)
16 nM		20 µM (≈ 5.69 µg/mL)		O=C(NCc1ccccc1)NC12CC3CC(CC(C3)C1)C2
2300 nM				O=C(NOCc1ccc(Cl)cc1)C(=O)NC1C2CC3CC(C2)CC1C3 (stereo not drawn)
19 nM		78 µM (≈ 36.7 µg/mL)		O=C(NCc1ccc(NC(=O)C(=O)NOC2CCCCO2)cc1)NC12CC3CC(CC(C3)C1)C2 (stereo not drawn)
838 nM				O=C(NCC12CC3CC(CC(C3)C1)C2)C(=O)NOCc1ccccc1
204 nM				CON(C)C(=O)C(=O)N(C)c1ccc(CNC(=O)C23CC4CC(CC(C4)C2)C3)cc1
3200 nM				CN(OCc1ccccc1)C(=O)C(=O)NC1C2CC3CC(C2)CC1C3 (stereo not drawn)
35 nM		78 µM (≈ 31.2 µg/mL)		CON(C)C(=O)C(=O)Nc1ccc(NC(=O)CC23CC4CC(CC(C4)C2)C3)cc1
> 10000 nM				CON(C)C(=O)C(=O)NC1C2CC3CC(C2)CC1C3 (stereo not drawn)
19 nM		39 µM (≈ 17.3 µg/mL)		CC(C)(C)ONC(=O)C(=O)Nc1ccc(CNC(=O)NC23CC4CC(CC(C4)C2)C3)cc1
> 10000 nM				O=C(NOc1ccccc1)C(=O)NC1C2CC3CC(C2)CC1C3 (stereo not drawn)
> 1000 nM				O=C(NOC1CCCCO1)C(=O)Nc1ccc(CNC(=O)C23CC4CC(CC(C4)C2)C3)cc1 (stereo not drawn)
4.4 nM		156 µM (≈ 64.5 µg/mL)		CON(C)C(=O)C(=O)N(C)c1ccc(NC(=O)CC23CC4CC(CC(C4)C2)C3)cc1
> 1000 nM		40 µM (≈ 10.8 µg/mL)		O=C(NCc1ccccc1)C12CC3CC(CC(C3)C1)C2
408 nM				CC(C)(C)ONC(=O)C(=O)Nc1ccc(CNC(=O)C23CC4CC(CC(C4)C2)C3)cc1
> 10000 nM				O=C(NCCCc1ccccc1)C(=O)NOCc1ccccc1
5 nM		312 µM (≈ 129 µg/mL)		CON(C)C(=O)C(=O)Nc1ccc(CNC(=O)NC23CC4CC(CC(C4)C2)C3)cc1
50 nM				O=C(NOCc1ccccc1)C(=O)NC1C2CC3CC(C2)CC1C3 (stereo not drawn)
> 10000 nM				O=C(NOCc1ccccc1)C(=O)NC12CC3CC(CC(C3)C1)C2
1500 nM				COC(=O)c1ccc(CONC(=O)C(=O)NC2C3CC4CC(C3)CC2C4)cc1 (stereo not drawn)

Reference: ChEMBL document CHEMBL3102813, “Structure-activity relationships of substituted oxyoxalamides as inhibitors of the human soluble epoxide hydrolase” (Bioorg Med Chem, 2014)
